Legend:
Human betaherpesvirus 5 = test: Concentration required to reduce viral plaque formation by Human Cytomegalovirus (HCMV) (strain AD-169) in MRC-5 cells; type: functional, organism-based; details: Human betaherpesvirus 5, MRC5
MRC5 = test: Concentration required to reduce MRC-5 cell growth by 50%; type: functional; details: Homo sapiens
Procedure, shortened: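 MRC-5 fibroblasts seeded at 5 × 10³ cells/well, left to proliferate 24 h, then exposed to different concentrations of test compound (duplicate). After 3 days at 37 °C in 5% CO₂, cell number counted with a Coulter counter.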

SMILES	IC50 (Human betaherpesvirus 5)	CC50 (MRC5)
O=C1c2ccccc2N(Cc2ccc([N+](=O)[O-])cc2)S(=O)(=O)N1Cc1ccc([N+](=O)[O-])cc1	53 µM	> 53 µM
Cc1ccc(C(=O)CN2c3ccccc3C(=O)N(Cc3ccccc3)S2(=O)=O)cc1	2.8 µM	> 59 µM
COc1ccc(CCN2c3ccccc3C(=O)N(Cc3ccccc3)S2(=O)=O)cc1	4 µM	> 59 µM
O=C1c2ccccc2N(Cc2cccc3ccccc23)S(=O)(=O)N1Cc1ccccc1	11.6 µM	> 58 µM
O=C1c2ccccc2N(Cc2ccccc2)S(=O)(=O)N1Cc1ccccc1Cl	12 µM	> 60 µM
Cc1ccc(CN2c3ccccc3C(OCc3ccccc3)=NS2(=O)=O)cc1	10 µM	> 63 µM
O=C1c2ccccc2N(Cc2ccccc2Cl)S(=O)(=O)N1Cc1ccccc1Cl	33 µM	> 56 µM
O=C1c2ccccc2N(Cc2ccc(Cl)cc2)S(=O)(=O)N1Cc1ccc(Cl)cc1	3.3 µM	> 56 µM
O=C1c2ccccc2N(Cc2ccc(C(F)(F)F)cc2)S(=O)(=O)N1Cc1ccccc1	3.3 µM	> 56 µM
O=C1c2ccccc2N(Cc2ccccc2Cl)S(=O)(=O)N1Cc1ccccc1	4.8 µM	> 60 µM
O=S1(=O)N=C(OCc2ccc(-c3ccccc3)cc2)c2ccccc2N1Cc1ccc(-c2ccccc2)cc1	47 µM	> 47 µM
O=C1c2ccccc2N(Cc2ccc(C(F)(F)F)cc2)S(=O)(=O)N1Cc1ccc(C(F)(F)F)cc1	15 µM	> 48 µM
O=[N+]([O-])c1ccc(COC2=NS(=O)(=O)N(Cc3ccc([N+](=O)[O-])cc3)c3ccccc32)cc1	53 µM	> 53 µM
COc1ccc(C(=O)CN2c3ccccc3C(=O)N(Cc3ccccc3)S2(=O)=O)cc1	3.2 µM	> 57 µM
O=C(CN1c2ccccc2C(=O)N(Cc2ccccc2)S1(=O)=O)c1ccccc1	24.6 µM	> 61 µM
CC(C)CN1c2ccccc2C(=O)N(Cc2ccccc2)S1(=O)=O	14.5 µM	72 µM
COc1ccc(CN2c3ccccc3C(OCc3ccccc3)=NS2(=O)=O)cc1	61 µM	> 61 µM
O=C1c2ccccc2N(Cc2cccc(Cl)c2)S(=O)(=O)N1Cc1ccccc1	3.6 µM	> 60 µM
O=S1(=O)N=C(OCc2ccccc2)c2ccccc2N1Cc1ccccc1	7.9 µM	> 66 µM
N#Cc1ccc(CN2c3ccccc3C(OCc3ccccc3)=NS2(=O)=O)cc1	29 µM	> 62 µM
O=S1(=O)N=C(OCc2ccc(Cl)c(Cl)c2)c2ccccc2N1Cc1ccc(Cl)c(Cl)c1	48 µM	> 48 µM

SMILES	IC50 (Human betaherpesvirus 5)	CC50 (MRC5)
Nc1nc2c(ncn2COC(CO)CO)c(=O)[nH]1 [GANCICLOVIR]	5.9 µM	> 98 µM
O=C1c2ccccc2N(CCCc2ccccc2)S(=O)(=O)N1Cc1ccccc1	18.4 µM	> 57 µM
O=C1c2ccccc2N(Cc2cccnc2)S(=O)(=O)N1Cc1ccccc1	13.1 µM	66 µM
O=S1(=O)N=C(OCc2ccc(C(F)(F)F)cc2)c2ccccc2N1Cc1ccc(C(F)(F)F)cc1	23 µM	> 48 µM
O=C1c2ccccc2N(Cc2ccc(Cl)c(Cl)c2)S(=O)(=O)N1Cc1ccccc1	4 µM	> 56 µM
O=C1c2ccccc2N(Cc2ccc(-c3ccccc3)cc2)S(=O)(=O)N1Cc1ccc(-c2ccccc2)cc1	47 µM	> 47 µM
O=C1c2ccccc2N(Cc2ccc(Cl)c(Cl)c2)S(=O)(=O)N1Cc1ccc(Cl)c(Cl)c1	15 µM	> 48 µM
Cc1ccc(CN2c3ccccc3C(=O)N(Cc3ccccc3)S2(=O)=O)cc1	2.5 µM	> 63 µM
O=S1(=O)N=C(OCc2ccccc2)c2ccccc2N1Cc1ccc(Cl)c(Cl)c1	26 µM	> 56 µM
O=C1c2ccccc2N(Cc2ccc([N+](=O)[O-])cc2)S(=O)(=O)N1Cc1ccccc1	8 µM	> 59 µM
COc1ccc(CN2C(=O)c3ccccc3N(Cc3ccc(OC)cc3)S2(=O)=O)cc1	57 µM	> 57 µM
O=C1c2ccccc2N(Cc2ccccc2)S(=O)(=O)N1Cc1ccc(Cl)cc1	6 µM	> 60 µM
O=C1c2ccccc2N(CCc2ccccc2)S(=O)(=O)N1Cc1ccccc1	7.6 µM	> 64 µM
O=C1c2ccccc2N(Cc2ccccc2)S(=O)(=O)N1Cc1ccccc1	5.3 µM	> 66 µM
O=C1c2ccccc2N(CC2CCCCC2)S(=O)(=O)N1Cc1ccccc1	15.6 µM	> 65 µM
C#CCCN1c2ccccc2C(=O)N(Cc2ccccc2)S1(=O)=O	76.6 µM	77 µM
O=C1c2ccccc2N(Cc2ccccc2-c2ccccc2)S(=O)(=O)N1Cc1ccccc1	44 µM	> 55 µM
COc1ccc(CN2c3ccccc3C(=O)N(Cc3ccccc3)S2(=O)=O)cc1	7 µM	> 61 µM
O=C1c2ccccc2N(Cc2ccc(Cl)cc2)S(=O)(=O)N1Cc1ccccc1	3.6 µM	> 60 µM
N#Cc1ccc(CN2c3ccccc3C(=O)N(Cc3ccccc3)S2(=O)=O)cc1	8 µM	> 62 µM
